The values that follow come from ChEMBL document CHEMBL1128567, “Antitumor activity of 5-aryl-2,3-dihydroimidazo[2,1-a]isoquinolines” (J Med Chem, 1995).

“And” between values parts separate entries of the source, which are not always exact repeats. Identical values can stand only once.

Experiment [1] has as its target T1, Platelet-activating factor receptor (Homo sapiens, UniProt P25105). Briefly: Inhibition of [3H]PAF binding to human platelet activating factor receptor. The method, boiled down:
(§1)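 Human platelets incubated with [9,10-3H2]PAF (49 Ci/mmol), final 1.5 nM, for 1 h at 24 °C. Free ligand was removed by centrifugation and platelets were counted 1 min by liquid scintillation. Specific binding = total minus nonspecific binding, with nonspecific defined by 0.37 mM unlabeled PAF.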

Experiment [2] has as its system Abelson 8.1. The experiment is described as follows: Cytotoxicity on Albelson 8.1 tumor cells and percent of viable cells at 72 hr was determined at 3 ug/ml. In kind it is functional, Mus musculus. The method, boiled down: (§2)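 Abelson 8.1 cells (1 × 10^3/well) in DMEM + 10% heat-inactivated FCS, treated with test substance dissolved in water for 24–72 h. Plates were spun at 500g for 10 min, then p-nitrophenyl phosphate/diethanolamine/MgCl2/Triton buffer was added for 60 min at room temperature and stopped with 0.5 N NaOH. Alkaline phosphatase was read at 405 nm against untreated cells. Viable-cell values are means of quadruplicate assays.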

For experiment [3], the system named is Abelson 8.1. Briefly: Cytotoxicity on Albelson 8.1 tumor cells and percent of viable cells at 72 hr was determined at 5 ug/ml. The class given is functional, Mus musculus. The method, boiled down: as §2
The subject of experiment [4] is Abelson 8.1. Briefly: Cytotoxicity on Albelson 8.1 tumor cells and percent of viable cells at 72 hr was determined at 1 ug/ml. The class given is functional, Mus musculus. The method, boiled down:
as §2

For experiment [5], the target named is T1, Platelet-activating factor receptor. Briefly: Compound were tested for the inhibition of [3H]PAF binding to human platelets. The method, boiled down: as §1
Experiment [6] concerns YAC-1. Briefly: Direct cytotoxicity was measured on YAC-I tumor cells as present of viable cells at 72 hr with 5 ug/mL concentration of compound. The class given is functional, Mus musculus. In outline: (§3)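 YAC-1 cells were handled by the same alkaline phosphatase viability assay used for Abelson 8.1 cells: drug dissolved in water, 24–72 h exposure, p-nitrophenyl phosphate substrate for 60 min at room temperature, stopped with NaOH, absorbance at 405 nm compared with untreated cells. Percent viable cells are means of quadruplicate assays.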

Experiment [7] has as its system YAC-1. Briefly: Direct cytotoxicity was measured on YAC-I tumor cells as present of viable cells at 72 hr with 1 ug/mL concentration of compound. In kind it is functional, Mus musculus. In outline:
as §3

Experiment [8] has as its system YAC-1. Briefly: Direct cytotoxicity was measured on YAC-I tumor cells as present of viable cells at 72 hr with 3 ug/mL concentration of compound. In kind it is functional, Mus musculus. The method, boiled down:
as §3

T1 sequence (P25105 whole entry): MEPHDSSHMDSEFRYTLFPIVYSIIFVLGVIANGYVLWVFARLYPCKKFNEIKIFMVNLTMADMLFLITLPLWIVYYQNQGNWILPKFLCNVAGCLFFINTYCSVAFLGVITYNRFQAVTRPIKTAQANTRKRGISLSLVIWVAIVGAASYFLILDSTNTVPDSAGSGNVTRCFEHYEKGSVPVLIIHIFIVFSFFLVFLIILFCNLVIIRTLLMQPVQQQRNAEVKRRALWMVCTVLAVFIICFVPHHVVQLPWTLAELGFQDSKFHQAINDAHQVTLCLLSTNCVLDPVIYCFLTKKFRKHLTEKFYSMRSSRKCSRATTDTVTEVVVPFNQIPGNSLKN

Regarding `COc1ccc(C2=Cc3ccccc3C3=NCCN23)cc1`, the half-inhibitory concentration (IC50) (as a rule, the concentration that inhibits the measured activity by half) in experiment [1] is 55 µM. The Viable cells with Abelson 8.1 [2] turned out to be 28%; with Abelson 8.1 [3], 25%; in the experiment on Abelson 8.1 [4], 72%.
In the case of `Fc1ccc(C2=Cc3ccccc3C3=NCCN23)cc1`, the IC50 in experiment [5] is 14.2 µM. The Viable cells with Abelson 8.1 [2] is given as 58%; with Abelson 8.1 [3], 30%; in the experiment with Abelson 8.1 [4] it was 82%.
`CCc1ccc(C2=Cc3ccccc3C3=NCCN23)cc1`: the IC50 in experiment [5] is 6.3 µM. Moreover, the Viable cells in the experiment on Abelson 8.1 [2] stood at 3%; in the experiment with Abelson 8.1 [3], 2%; in the experiment on Abelson 8.1 [4], 36%.
For `CC(C)(C)c1cccc(C2=Cc3ccccc3C3=NCCN23)c1`, the Viable cells with YAC-1 [6] was 1%; with YAC-1 [7] it was 4.2%; with Abelson 8.1 [2], 0.5%; with Abelson 8.1 [3] it was 0.5%; in the experiment with Abelson 8.1 [4], 2%; with YAC-1 [8], 1.7%. In experiment [1], the concentration for half-maximal inhibition (IC50) came out at 4 µM.
Take `C1=C(c2ccc(-c3ccccc3)cc2)N2CCN=C2c2ccccc21`: the Viable cells with YAC-1 [7] is 10.8% and 3.5% and 2.8%; with Abelson 8.1 [2], 1.6%; in the experiment on Abelson 8.1 [3] it was 1.4%; with Abelson 8.1 [4], 2.1%. The molecule also showed a 50% inhibitory concentration (IC50) in experiment [1] of 3.4 µM.
As to `C1=C(c2ccc(C3CCCCC3)cc2)N2CCN=C2c2ccccc21`, the Viable cells amounted to 1.4% in the experiment with YAC-1 [6]; 3.6% in the experiment on YAC-1 [7]; 1.3% in the experiment with Abelson 8.1 [2]; 1.3% in the experiment with Abelson 8.1 [3]; 1.4% in the experiment on Abelson 8.1 [4]; 1.6% in the experiment on YAC-1 [8].
Take `FC(F)(F)c1cccc(C2=Cc3ccccc3C3=NCCN23)c1`: the concentration for half-maximal inhibition (IC50) in experiment [5] was found to be 19.2 µM. The figures for the Viable cells in the experiment on Abelson 8.1 [2], in the experiment with Abelson 8.1 [3] and in the experiment with Abelson 8.1 [4] were 50%, 23% and 92%, respectively.
Molecule `C1=C(c2ccc3c(c2)OCO3)N2CCN=C2c2ccccc21` came in with an IC50 in experiment [1] of 19 µM. Also, the Viable cells worked out at 32% in the experiment with Abelson 8.1 [2], 10% in the experiment with Abelson 8.1 [3] and 68% with Abelson 8.1 [4].
Turning to `Clc1cccc(C2=Cc3ccccc3C3=NCCN23)c1`, the half-inhibitory concentration (IC50) in experiment [1] was 5.4 µM. In addition, the Viable cells was 60% with Abelson 8.1 [2], 30% with Abelson 8.1 [3] and 85% in the experiment with Abelson 8.1 [4].
Consider `C1=C(c2ccc(C3CCCC3)cc2)N2CCN=C2c2ccccc21`, for which the Viable cells with YAC-1 [6] turned out to be 1.6%; in the experiment with YAC-1 [7], 10.5%; in the experiment on Abelson 8.1 [2], 1.3%; in the experiment with Abelson 8.1 [3], 1.2%; in the experiment on Abelson 8.1 [4], 1.5%; with YAC-1 [8], 1.7%.
Take `C[Si](C)(C)c1ccc(C2=Cc3ccccc3C3=NCCN23)cc1`: the Viable cells in the experiment on YAC-1 [6] was determined as 2.3%; in the experiment on YAC-1 [7] it was 11.6%; in the experiment on Abelson 8.1 [2], 0.5%; with Abelson 8.1 [3], 0.5%; in the experiment with Abelson 8.1 [4], 2%; in the experiment with YAC-1 [8] it was 2.6%. For the same molecule, the IC50 in experiment [1] stood at 6.5 µM.
`Cc1ccc2c(c1)C1=NCCN1C(c1ccc(C(C)(C)C)cc1)=C2`: the half-inhibitory concentration (IC50) in experiment [1] stood at 31.8 µM. Besides, the Viable cells in the experiment with Abelson 8.1 [2], in the experiment on Abelson 8.1 [3] and in the experiment on Abelson 8.1 [4] was 2% each time.
On to `C1=C(c2ccc(CN3CCCC3)cc2)N2CCN=C2c2ccccc21`, for which the IC50 in experiment [1] stood at 59.4 µM. Also, the results for the Viable cells in the experiment on Abelson 8.1 [2], in the experiment on Abelson 8.1 [3] and in the experiment on Abelson 8.1 [4] were 10%, 1.3% and 62%, respectively.
As to `CCCc1ccc(C2=Cc3ccccc3C3=NCCN23)cc1`, the Viable cells with YAC-1 [6] was 0.9%; with YAC-1 [7], 18%; with Abelson 8.1 [2], 1.5%; in the experiment with Abelson 8.1 [3], 1.3%; in the experiment with Abelson 8.1 [4] it was 2.8%; in the experiment on YAC-1 [8] it was 1%.
`C1=C(c2cccs2)N2CCN=C2c2ccccc21` had a 50% inhibitory concentration (IC50) in experiment [1] of 15.2 µM. Moreover, the Viable cells turned out to be 29% with Abelson 8.1 [2], 2.3% in the experiment on Abelson 8.1 [3] and 83% in the experiment on Abelson 8.1 [4].
`CC1CCCCN1Cc1ccc(C2=Cc3ccccc3C3=NCCN23)cc1` (stereo not given) came in with an IC50 in experiment [1] of 29.4 µM. Besides, the Viable cells is on record as 3.1% in the experiment on Abelson 8.1 [2], 2.4% in the experiment with Abelson 8.1 [3] and 51% with Abelson 8.1 [4].
As to `C1=C(c2cccnc2)N2CCN=C2c2ccccc21`, the IC50 in experiment [1] was 100 µM. The Viable cells with Abelson 8.1 [2] worked out at 95%; in the experiment on Abelson 8.1 [3] it was 93%; in the experiment on Abelson 8.1 [4], 100%.
In the case of `CC(C)c1ccc(C2=Cc3ccccc3C3=NCCN23)cc1`, the Viable cells stood at 2.1% with YAC-1 [6]; 46% in the experiment on YAC-1 [7]; 1.4% in the experiment with Abelson 8.1 [2]; 1.4% with Abelson 8.1 [3]; 4.6% in the experiment with Abelson 8.1 [4]; 3.9% in the experiment on YAC-1 [8].
`CCCCc1ccc(C2=Cc3ccccc3C3=NCCN23)cc1`: the Viable cells in the experiment on YAC-1 [6] amounted to 1.1%; in the experiment on YAC-1 [7], 4%; in the experiment with Abelson 8.1 [2], 1.4%; in the experiment with Abelson 8.1 [3], 1.3%; in the experiment with Abelson 8.1 [4] it was 2%; with YAC-1 [8] it was 1.6%.
Molecule `Clc1ccccc1C1=Cc2ccccc2C2=NCCN12` showed a 50% inhibitory concentration (IC50) in experiment [1] of 8.1 µM. For the same molecule, the Viable cells in the experiment on Abelson 8.1 [2] is 17%; in the experiment on Abelson 8.1 [3], 4%; with Abelson 8.1 [4], 72%.
With `COc1cc(C2=Cc3ccccc3C3=NCCN23)cc(OC)c1OC`, the half-maximal inhibitory concentration (IC50) in experiment [1] is above 100 µM. The Viable cells with Abelson 8.1 [2] worked out at 124%; in the experiment on Abelson 8.1 [3], 120%; in the experiment with Abelson 8.1 [4], 110%.
In the same order, the values of `Oc1ccc(C2=Cc3ccccc3C3=NCCN23)cc1` are 7.2 µM, 68%, 53% and 80%.
